Source: ChEMBL document CHEMBL3414544, “PAINS in the assay: chemical mechanisms of assay interference and promiscuous enzymatic inhibition observed during a sulfhydryl-scavenging HTS” (J Med Chem, 2015)
The source made the active and inactive calls.

Experiments:
[1] = target: T1, Histone acetyltransferase RTT109 (Saccharomyces cerevisiae (strain ATCC 204508 / S288c) (Baker's yeast), UniProt Q07794); assay: Inhibition of Vps75-stimulated recombinant Saccharomyces cerevisiae histone acetyltransferase Rtt109 using Asf1-dH3-H4 as substrate assessed as coenzyme A production after 45 mins by CPM based HTS assay; details: read-out: IC50
T1 sequence (Q07794 whole entry): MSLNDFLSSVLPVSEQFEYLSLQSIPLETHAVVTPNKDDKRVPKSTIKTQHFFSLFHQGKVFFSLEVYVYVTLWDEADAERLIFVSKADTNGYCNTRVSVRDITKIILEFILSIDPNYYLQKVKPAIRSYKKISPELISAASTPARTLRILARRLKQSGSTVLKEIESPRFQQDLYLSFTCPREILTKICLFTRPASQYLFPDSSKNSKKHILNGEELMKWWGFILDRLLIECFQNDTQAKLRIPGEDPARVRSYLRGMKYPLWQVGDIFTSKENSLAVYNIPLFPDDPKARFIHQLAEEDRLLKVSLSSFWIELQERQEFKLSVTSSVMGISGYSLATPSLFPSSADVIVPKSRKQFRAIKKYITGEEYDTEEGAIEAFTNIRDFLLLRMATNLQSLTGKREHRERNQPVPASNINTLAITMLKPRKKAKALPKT
Outline: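 Recombinant Rtt109–Vps75 at 50 nM, with Asf1–dH3–H4 as substrate and acetyl-CoA as acetyl donor. Buffer contained freshly prepared 0.01% Triton X-100. The CoA product was detected by fluorescence of its CPM adduct. Plates had Z′ ≥0.5. IC50 came from a four-parameter variable-slope fit.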

[2] = Fluorescence quenching in HTS buffer assessed as fluorescence signal reduction at 10 uM after 10 mins; format: physicochemical
[3] = Fluorescence quenching in HTS buffer with 20 uM 7-diethylamino-3-(4'-maleimidyl-phenyl)-4-methylcoumarin assessed as fluorescence signal reduction at 10 uM after 10 mins; format: physicochemical
[4] = Fluorescence quenching assessed as fluorescence signal reduction at 10 uM after 10 mins; format: physicochemical
Outline: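 CPM (20 μM final) and CoA (5 μM final) reacted to completion in assay buffer (stable plateau, usually ~5 min); adduct solution added to wells preplated with compound; shaken 5 min, equilibrated 5 min at room temperature; fluorescence intensity read as percent signal reduction versus DMSO controls. Flagged as quencher at >20% signal reduction at 10 μM final compound.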

[5] = target: T2, Histone acetyltransferase RTT109 (Saccharomyces cerevisiae (strain ATCC 204508 / S288c) (Baker's yeast)) (UniProt Q07794); assay: Inhibition of Vps75-stimulated recombinant Saccharomyces cerevisiae histone acetyltransferase Rtt109 assessed as H3K27 acetylated product at […] after 45 mins by Slot bolt inhibiton assay
T2 sequence (whole entry): T1 sequence (Q07794 whole entry)

[6] = target: T2, Histone acetyltransferase RTT109 (Saccharomyces cerevisiae (strain ATCC 204508 / S288c) (Baker's yeast)); assay: Inhibition of Vps75-stimulated recombinant Saccharomyces cerevisiae histone acetyltransferase Rtt109 assessed as H3K56 acetylated product at […] after 45 mins by Slot bolt inhibiton assay
[7] = Fluorescence quenching in HTS buffer with […] CoA assessed as fluorescence signal reduction at 10 uM after 10 mins; format: physicochemical

SMILES	IC50 [1] [µM]	Activity [2]	Activity [3]	Activity [4]	Activity [5]	Activity [6]	Activity [7]
Nc1ncnc2[nH]c(Sc3c([N+](=O)[O-])cc(Br)c4nsnc34)nc12	3.2	Not Active	Not Active	Not Active	Active	Active	Not Active
COc1ccc(Cc2nnc(SC3=CS(=O)(=O)c4ccccc43)o2)cc1	7.1	Not Active	Not Active	Not Active	Active	Active	Not Active
O=S(=O)(Nc1cc(Br)c(O)c2ccccc12)c1ccc(F)cc1	4.4	Not Active	Not Active	Not Active	Active	Active	Not Active
COc1ccc(Nc2nc(-c3ccc(OC)cc3)[n+](CS(=O)(=O)c3ccc(C)cc3)s2)cc1.O=S(=O)([O-])O	2.7	Not Active	Not Active	Not Active	Active	Active	Not Active
O=[N+]([O-])c1ccc(Sc2nnc[nH]2)c2nsnc12	1.7	Not Active	Not Active	Not Active	Active	Active	Not Active
CN(CCO)c1cc(Sc2nnc(-c3ccccc3)o2)c2nonc2c1[N+](=O)[O-]	5.3	Not Active	Not Active	Not Active	Active	Active	Not Active
CC(C)(C)c1ccc(S(=O)(=O)Nc2ccc(O)c(Cl)c2)cc1	75	Not Active	Not Active	Not Active	inactive	inactive	Not Active
O=S(=O)(C[n+]1sc(Nc2ccccc2)nc1-c1ccccc1)c1ccc2ccccc2c1.[Br-]	28	Not Active	Not Active	Not Active	inactive	inactive	Not Active
COc1ccc(N2C(=O)CC(Sc3n[nH]c(-c4ccc(C)cc4)n3)C2=O)cc1 (stereo unspecified)	10	Not Active	Not Active	Not Active	Active	Active	Not Active
O=[N+]([O-])c1ccc(Sc2nnc(-c3ccccc3)o2)c2nonc12	1.1	Not Active	Not Active	Not Active	Active	Active	Not Active
O=S(=O)(Nc1cc(Sc2cccc3cccnc23)c(O)c2ccccc12)c1ccccc1	2.4	Not Active	Not Active	Not Active	Active	Active	Not Active
O=[N+]([O-])c1c(Sc2ncnc3[nH]cnc23)cc(Cl)c2nsnc12	2.2	Not Active	Not Active	Not Active	Active	Active	Not Active
O=[N+]([O-])c1c(SCc2ccccc2)cc(Cl)c2nonc12	1.7	Not Active	Not Active	Not Active	Active	Active	Not Active
